PMC2810120 (Chemical biology & drug design, 2009)
pKd: −log10 of the molar value. Non-standard residues stand in square brackets, D forms with d. Residues, ends and D or L forms follow the SMILES beside them. *: point of attachment. pS = N[C@@H](COP(=O)(O)O)C(=O)O; pNA = O=[N+]([O-])c1ccc(N*)cc1

Columns and labels:
human Pin1 (human) = human Pin1 (human) (UniProt Q13526); assay: NMR titration
[1] = Parallel artificial membrane permeation assay; type: in vitro ADME; details: 100 μM compound, pH 7.2, acceptor concentration after 8 h
Procedure, shortened: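 Lipid-impregnated hydrophobic filter (lipid applied in chloroform, solvent fully evaporated) separates donor from acceptor wells of phosphate buffer pH 7.2. Test compound is added at 100 μM to the donor side, with stock DMSO <5%. A membrane-free equilibrium well is run in parallel. Acceptor and equilibrium concentrations are measured by LC-MS AUC. % flux is the acceptor concentration after 8 h relative to the membrane-free reference well.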

Plasma stability assay = type: in vitro ADME; details: rat plasma, 37 °C, 20 μM, after 30 min
Procedure, shortened: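 Test compound at 20 μM final is incubated in fresh rat plasma at 37 °C. Samples are stopped at 0, 30 and 60 min with two volumes of methanol containing internal standard, then protein is precipitated and samples centrifuged for LC-MS. % parent remaining is taken against the 0 min sample from peak-area ratios to the internal standard. Run in duplicate with a plasma-labile positive control.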

Chain of UniProt Q13526 (Q13526 whole entry): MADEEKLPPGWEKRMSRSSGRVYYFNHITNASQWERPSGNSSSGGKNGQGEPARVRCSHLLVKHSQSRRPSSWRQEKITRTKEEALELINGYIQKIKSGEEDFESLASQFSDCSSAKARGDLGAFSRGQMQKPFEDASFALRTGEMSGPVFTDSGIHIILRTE

pKd (human Pin1 (human)) | Molecule | PAMPA FLUX (%) [1] [%] | plasma stability (Plasma stability assay)
3.49 | Pintide (peptide) | – | –
– | N=C(N)NCCC[C@H](NC(=O)[C@@H]1CCCN1C(=O)[C@H](COP(=O)(O)O)NC(=O)[C@H](Cc1ccc(O)cc1)NC(=O)[C@H](Cc1ccccc1)NC(=O)[C@@H](N)Cc1c[nH]c2ccccc12)C(=O)Nc1ccc([N+](=O)[O-])cc1 [Pintide] (H-WFY[pS]PR-pNA; N-terminus and C-terminus assumed) | 14 | rapidly degraded
